Results: ChEMBL document CHEMBL4396927, “Fluorescent Imidazo[1,5-a]pyridinium Salt for a Potential Cancer Therapy Agent” (ACS Med Chem Lett, 2019)
The source made the active and inactive calls. The calls are words filed in the database; no cut-off is given here.

What was measured:
[1] = test system: Enterobacteria phage phiX174; test: Induction of DNA cleavage in supercoiled phiX174 RF I DNA assessed as formation of nicked circular DNA in presence of UVA-LED irradiation with 365 nm light after 10 mins by RE-DYE based agarose gel electrophoresis method
Method in brief: (§1)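 Supercoiled ΦX174 RF I DNA in TE, with the salt in H2O, was irradiated with UVA-LED for 1, 10, 30, 60 or 180 min. A DNA-only irradiated control was included. Scavenger runs added 1.0 × 10–3 mol L–1 NaN3, KI, DMSO or t-BuOH with 60 min irradiation. Samples were resolved on 0.9% agarose in TAE (40 mmol L–1 Tris-acetate, 1 mmol L–1 EDTA, pH 8.0), and supercoiled (Form I) versus nicked circular (Form II) bands were scored.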

[2] = test system: Enterobacteria phage phiX174; test: Induction of DNA cleavage in supercoiled phiX174 RF I DNA assessed as formation of nicked circular DNA irradiated with 365 nm UVA-LED light under N2 condition measured up to 60 mins by RE-DYE based agarose gel electrophoresis method
HeLa [3] = test: Photocytotoxicity against human HeLa cells assessed as reduction in cell viability at 2.5 x 10^-4 mol/L preincubated for 24 hrs followed by irradiation with 365 nm UVA-LED light for 60 mins and measured after 24 hrs by CCK-8 assay; format: functional, cell-based
Method in brief: (§2)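 Salt-stained HeLa cells were irradiated with UVA-LED for 10, 30 or 60 min. Viability was read immediately after irradiation, or after a further 24 h at 37 °C in the dark. Irradiated cells without salt served as control.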

[4] = Drug distribution in human HeLa cells cytoplasm assessed as decrease in dot shaped cyan signals at 2.5 x 10^-4 mol/L after 24 hrs in presence of endocytosis marker Alexa Fluor 594-conjugated dextran followed by irradiation with 365 nm UVA-LED for 10 to 30 mins by fluorescence based inverted microscopic analysis; conditions: 250 µM
[5] = test system: Enterobacteria phage phiX174; test: Induction of DNA cleavage in supercoiled phiX174 RF I DNA assessed as cleavage of supercoiled DNA in presence of UVA-LED irradiation with 365 nm light after 60 mins by RE-DYE based agarose gel electrophoresis method relative to control; method in brief: as §1
HeLa [6] = test: Induction of mitochondrial depolarization in human HeLa cells assessed at 2.5 x 10^-4 mol/L preincubated for 24 hrs followed by irradiation with 365 nm UVA-LED for 30 mins by JC-1 staining based inverted microscopic analysis; format: functional, cell-based
Method in brief: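 Mitochondrial membrane potential was assessed by JC-1 in HeLa cells with or without the salt after UVA-LED irradiation for 0, 30 or 60 min. FCCP served as the depolarization positive control. Imaging used WIY and WU filters plus bright field.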

[7] = Drug distribution in human HeLa cells cytoplasm assessed as increase in super oxide anion level at 2.5 x 10^-4 mol/L preincubated for 24 hrs followed by irradiation with 365 nm UVA-LED light measured at 5 mins interval for 30 mins by MitoROS stress marker based laser confocal microscopic analysis; format: ADME, subcellular; conditions: 0.5 h, 250 µM
Method in brief: (§3)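 Live HeLa cells, with or without the salt, were loaded with OxiORANGE (hydroxyl radical) or MitoROS 580 (superoxide) and imaged during UV irradiation for 30 min. Blue fluorescence was taken through a DAPI filter and red through a TRITC filter. Intensities were quantified at endosomal positions, in cytoplasm and for the red probe.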

[8] = test system: Enterobacteria phage phiX174; test: Induction of DNA cleavage in supercoiled phiX174 RF I DNA assessed as DNA photo cleavage irradiated with 365 nm UVA-LED light in presence of DMSO measured up to 60 mins by RE-DYE based agarose gel electrophoresis method; method in brief: as §1
HeLa [9] = test: Antiproliferative against human HeLa cells assessed as reduction in cell viability at 0.08 x 10^-4 mol/L to 1.25 x 10^-4 mol/L after 24 hrs by CCK-8 assay; format: functional, cell-based
Method in brief: (§4)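 HeLa viability was read by CCK-8 after 1 h (acute) or 24 h (subacute) incubation with a concentration series of the salt. The top concentration was 2.5 × 10–4 mol L–1, limited by water solubility. IC50 was estimated, not determined.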

HeLa [10] = test: Induction of mitochondrial depolarization in human HeLa cells assessed at 2.5 x 10^-4 mol/L preincubated for 24 hrs followed by irradiation with 365 nm UVA-LED for 30 mins under hypoxic conditions by JC-1 staining based inverted microscopic analysis; format: functional, cell-based
Method in brief: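 The JC-1 mitochondrial membrane potential assay was run on salt-stained HeLa cells under UVA-LED irradiation in hypoxic conditions.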

HeLa [11] = test: Antiproliferative against human HeLa cells assessed as reduction in cell viability at 2.5 x 10^-4 mol/L after 24 hrs by CCK-8 assay; format: functional, cell-based; method in brief: as §4
[12] = Drug localization in endosomes of human HeLa cells assessed as co-localization of compound with endosome at 2.5 x 10^-4 mol/L after 24 hrs in presence of endocytosis marker Alexa Fluor 594-conjugated dextran by fluorescence based inverted microscopic analysis; format: ADME, subcellular; conditions: 250 µM
Method in brief: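 HeLa cells were co-incubated with the salt and an endocytosis marker at 37 °C, 5% CO2, for 24 h. Imaging used bright field, cyan fluorescence through a WU filter and red marker fluorescence through a WIY filter, and the images were merged to assess colocalization.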

[13] = test system: Enterobacteria phage phiX174; test: Induction of DNA cleavage in supercoiled phiX174 RF I DNA assessed as DNA photo cleavage irradiated with 365 nm UVA-LED light in presence of KI measured up to 60 mins by RE-DYE based agarose gel electrophoresis method; method in brief: as §1
HeLa [14] = test: Photocytotoxicity against human HeLa cells assessed as reduction in cell viability at 2.5 x 10^-4 mol/L preincubated for 24 hrs followed by irradiation with 365 nm UVA-LED light after 10 mins by CCK-8 assay; format: functional, cell-based; method in brief: as §2
[15] = Drug distribution in human HeLa cell cytoplasm assessed as increase in hydroxyl radical at 2.5 x 10^-4 mol/L preincubated for 24 hrs followed by irradiation with 365 nm UVA-LED light measured at 5 mins interval for 30 mins by OxiORANGE stress marker based laser confocal microscopic analysis; format: ADME, subcellular; conditions: 0.5 h, 250 µM; method in brief: as §3
HeLa [16] = test: Photocytotoxicity against human HeLa cells assessed as reduction in cell viability at 2.5 x 10^-4 mol/L preincubated for 24 hrs followed by irradiation with 365 nm UVA-LED light after 30 mins by CCK-8 assay; format: functional, cell-based; method in brief: as §2
HeLa [17] = test: Photocytotoxicity against human HeLa cells assessed as reduction in cell viability at 2.5 x 10^-4 mol/L preincubated for 24 hrs followed by irradiation with 365 nm UVA-LED light after 60 mins by CCK-8 assay; format: functional, cell-based; method in brief: as §2
[18] = test system: Enterobacteria phage phiX174; test: Induction of DNA cleavage in supercoiled phiX174 RF I DNA assessed as DNA photo cleavage irradiated with 365 nm UVA-LED light in presence of t-BuOH measured up to 60 mins by RE-DYE based agarose gel electrophoresis method; method in brief: as §1
[19] = test system: Enterobacteria phage phiX174; test: Induction of DNA cleavage in supercoiled phiX174 RF I DNA assessed as DNA photo cleavage irradiated with 365 nm UVA-LED light in presence of NaN3 measured up to 60 mins by RE-DYE based agarose gel electrophoresis method; method in brief: as §1
[20] = Drug localization in human HeLa cells mitochondria at 2.5 x 10^-4 mol/L incubated for 24 hrs by Mitotracker Red staining based inverted microscopic analysis; format: ADME; conditions: 250 µM
Method in brief: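 HeLa cells were stained with the salt and a mitochondrial marker, either without UVA-LED or with marker incubation after 30 min of UVA-LED irradiation. Overlap of cyan and red fluorescence was assessed.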

HeLa [21] = test: Antiproliferative against human HeLa cells assessed as reduction in cell viability after 24 hrs by CCK-8 assay; format: functional, cell-based; method in brief: as §4
HeLa [22] = test: Antiproliferative activity against human HeLa cells assessed as reduction in cell viability by measuring mitochondrial damage at 2.5 x 10^-4 mol/L preincubated for 24 hrs followed by irradiation with 365 nm UVA-LED light after 30 mins by inverted microscopic analysis; format: functional, cell-based

Compound: C[n+]1c(-c2ccccc2)c2ccccn2c1-c1n2ccccc2c(-c2ccccc2)[n+]1C.[I-].[I-]
- Activity [1]: Active
- Activity [2]: Active
- Activity (HeLa [3]): Active
- Drug uptake [4]: Active
- Activity [5]: 100%
- Activity (HeLa [6]): Active
- Drug uptake [7]: Active
- Activity [8]: Active
- Activity (HeLa [9]): inactive
- Activity (HeLa [10]): inactive
- Activity (HeLa [11]): Active
- Drug uptake [12]: Active
- Activity [13]: Active
- Activity (HeLa [14]): inactive
- Drug uptake [15]: Active
- Activity (HeLa [16]): Active
- Activity (HeLa [17]): Active
- Activity [18]: Active
- Activity [19]: Active
- Drug uptake [20]: Not Active
- IC50 (HeLa [21]): Nd(Insoluble)
- Activity (HeLa [22]): Active
